Source: PubChem
Most compounds without a hit are left out; they make up all but 3.1% or so of the library.
Hsp70 act: Hsp70 transcriptional activators, primary screen, cell-based, HeLa, Hsp70 promoter luciferase, luminescence, 10 µM. HeLa Hsp70 promoter luciferase reporter; scaled: vehicle 0, proteasome-inhibitor control 100%. activation, % at 10 µM. 0.04% of 200,000 active. AID 1203, 2008;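 active = activation above the mean across all tested compounds plus 3 SD, cutoff set per campaign, cut at about 5.5% in these data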;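 also: 100% = MG132 at 30 µM as the positive control and 0% = DMSO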
HSP90 inh: HSP90 inhibitors, primary screen, cell lysate, luminescence. Heat shock protein HSP 90 (rabbit reticulocyte lysate; luciferase refolding). Rabbit reticulocyte lysate, luciferase refolding luminescence, 3 h. inhibition, % at 5.6 µM. 0.91% of 290,000 active. AID 1789, 2009;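 active = inhibition above the screen-wide mean plus 3 SD, computed separately per campaign, cut at about 16% in these data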;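 also: 0% = DMSO wells and 100% = 60 µM geldanamycin wells; inhibitors lower the luminescence because luciferase stays unfolded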
HSF1 inhib: HSF1 inhibitors in luciferase reporter cells, primary screen, cell-based, NIH3T3, luminescence | activity change, negative = inhibition, % at 7.5 µM (by protocol) | 0.77% of 300,000 active | NIH3T3-HGL HSE-luciferase, MG132-induced, luminescence 8 h; stronger effect = lower value | AID 2098, 2009;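 active = more than half of replicate wells show activity change below -50%, luminescence cut by over half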;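 also: luciferase reports HSF-1 transcriptional activity via heat shock element; 0% = median of DMSO wells and -100% = zero luminescence signal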
HKDC1 inhibitor: HKDC1 hexokinase inhibitors, primary screen, biochemical, fluorescence, uHTS; 0.16% of 340,000 active; recombinant HKDC1, G6PDH/diaphorase resazurin coupled fluorescence; inhibition, % at 20 µM; Q2TB90;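 active = inhibition above about 35% when tested at 20 µM, limit read from the data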;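 also: plate controls were DMSO wells with enzyme for no effect and DMSO wells lacking enzyme for full effect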
Target sequence (Q2TB90 whole entry, looked up): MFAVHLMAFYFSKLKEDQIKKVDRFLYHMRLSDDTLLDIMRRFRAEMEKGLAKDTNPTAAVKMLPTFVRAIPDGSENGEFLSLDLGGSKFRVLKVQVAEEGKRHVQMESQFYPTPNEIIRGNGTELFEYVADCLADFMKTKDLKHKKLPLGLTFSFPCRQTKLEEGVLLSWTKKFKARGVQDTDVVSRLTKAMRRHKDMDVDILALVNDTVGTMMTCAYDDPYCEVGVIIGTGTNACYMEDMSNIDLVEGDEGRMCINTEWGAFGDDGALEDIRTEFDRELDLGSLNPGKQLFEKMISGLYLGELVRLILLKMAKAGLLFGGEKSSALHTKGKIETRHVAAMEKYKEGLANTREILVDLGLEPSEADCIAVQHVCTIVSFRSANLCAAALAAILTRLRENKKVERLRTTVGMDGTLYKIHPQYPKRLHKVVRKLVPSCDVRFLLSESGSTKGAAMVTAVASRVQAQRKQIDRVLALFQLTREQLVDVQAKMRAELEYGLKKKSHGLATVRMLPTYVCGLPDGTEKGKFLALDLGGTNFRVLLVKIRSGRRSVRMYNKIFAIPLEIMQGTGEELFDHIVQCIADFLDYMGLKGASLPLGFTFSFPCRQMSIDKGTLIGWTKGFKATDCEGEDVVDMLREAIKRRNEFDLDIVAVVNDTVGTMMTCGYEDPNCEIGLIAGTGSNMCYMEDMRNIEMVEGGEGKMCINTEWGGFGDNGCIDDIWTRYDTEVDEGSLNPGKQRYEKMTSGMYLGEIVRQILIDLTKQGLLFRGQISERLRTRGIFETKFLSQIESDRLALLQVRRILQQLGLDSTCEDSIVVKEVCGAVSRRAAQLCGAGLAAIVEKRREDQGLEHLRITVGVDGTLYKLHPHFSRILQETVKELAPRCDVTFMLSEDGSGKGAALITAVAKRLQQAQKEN
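Test system: Recombinant HKDC1 (HK5) hexokinase enzyme, produced in-house | Input: HKDC1 at 5 µg/mL | Buffer or medium: Tris pH 8.0 buffer with MgCl2, Tween-20, BSA, BME | Schedule: 90 min reaction incubation at room temperature, dark | Technique: Resazurin-to-resorufin fluorescence via G6PDH and diaphorase coupling, 525/613 nm | Controls: DMSO wells with and without enzyme mix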
TbHK1 inh: Trypanosoma brucei hexokinase 1 inhibitors, primary screen, biochemical, G6PDH-coupled NADH absorbance, MLSCN library; hexokinase 1 [Trypanosoma brucei]; recombinant TbHK1, G6PDH-coupled NADH A340; inhibition, % at 10 µM; 0.11% of 220,000 active; AID 1430, 2008;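 active = inhibition of 50% or more in the single-dose primary screen; inactive = inhibition below 50%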
HSF1 activator: HSF-1 activators, primary screen, NIH3T3-HGL cells, MG132 stress, luminescence, single point; NIH3T3-HGL HSF-1 luciferase reporter, 8 h; 100% = twice DMSO control signal; activation, % at 9 µM; AID 504408, 2011; 1.7% of 300,000 active;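 active = mean replicate activation of at least 50% with a set share of replicates each reaching 50%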;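 also: 0% = median of the neutral control wells and 100% = twice that signal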
An asterisk follows results filed as active; i = inactive; ? = inconclusive; . = no result given.

SMILES	Hsp70 act	HSP90 inh	HSF1 inhib	HKDC1 inhibitor	TbHK1 inh	HSF1 activator
Cc1ccc2c(c1)C(=NC1CCCCC1)c1cc3ccccc3nc1-2	-0.1	-2.8	44.2	-2.1	-9.5	60.1*
Cc1cc(=O)oc2cc(OCC(=O)Nc3nccs3)ccc12	.	6.3	25.1	8.2	.	?
CC1=CC2=NC(=O)C(c3ccccc3)C(=O)N2C=C1 (centres undefined)	.	.	.	0.6	.	.
N#CCc1nc2ccccc2c(=O)[nH]1	.	-0.6	37.5	-3.6	0.7	65.4*
CC1(C)CC(=O)c2ccc(OCc3ccc([N+](=O)[O-])cc3)cc2O1	.	-0.9	41.0	-1.7	-4.7	70.4*
CCC(=NCc1ccc(Cl)c(Cl)c1)c1nc(-c2ccco2)oc1O	-0.3	-3.5	36.8	-2.2	-1.5	71.7*
CC1CCN(S(=O)(=O)c2ccc3c(c2)c(=O)c(C(=O)NCc2ccco2)cn3C)CC1	-0.4	4.0	5.2	-1.9	-6.9	-0.4
O=c1[nH]c(/C=C/c2ccc(Br)cc2)nc2ccccc12	.	0.1	40.8	-0.7	.	64.6*
Cc1ccc(N=Cc2ccc[nH]2)c(O)c1	0.4	2.7	-75.7*	7.3	-14.3	-78.2
Cc1ccc(NC(=O)Cn2nc(C(=O)O)c3ccccc3c2=O)cc1S(=O)(=O)N1CCCCCC1	.	.	.	5.7	.	.
Cc1cccc(C(C#N)c2ccc(Cl)nn2)c1 (centres undefined)	-0.1	0.0	24.9	3.8	-0.4	73.9*
CC(=O)SC1CC(=O)C=C2CCC3C4CCC(=O)OC4(C)CCC3C21C (centres undefined)	.	.	.	-6.2	.	.
COc1cccc(C(=O)NC2CCN(CC(=O)Nc3cccc(C)c3C)CC2)c1	-0.1	3.2	.	-10.8	-6.1	.
COc1ccccc1NC(=O)CCc1nnc2ccc(N3CCC4(CC3)OCCO4)nn12	.	2.2	-7.3	-3.0	.	-16.9
CC(C)C1Cc2c(C#N)c(N)n(C)c(=S)c2CO1 (centres undefined)	-0.3	1.7	-52.5*	6.8	-4.7	-62.6
Nc1nc(NCc2ccco2)nc(NC2CCCCC2)c1[N+](=O)[O-]	.	3.1	-72.0*	-9.5	-38.7	-78.7
CCn1cc(SCC(=O)Nc2cc(C)on2)c2ccccc21	-0.3	2.0	-58.9*	-6.3	-3.8	-65.0
COc1ccc(/C(N)=N/OC(=O)COc2ccccc2Cl)cc1	-0.1	-2.4	32.2	-7.3	5.0	57.6*
Cc1nc2c(C)cccn2c(=O)c1NC(=O)c1ccc2c(c1)OCO2	.	.	-5.1	0.7	.	-4.2
Cc1ccc(N=C2NC(=O)/C(=C/c3cccn3C)S2)cc1C	.	3.4	29.5	-0.8	-4.7	54.1*
Cc1c(C(=O)OCC(=O)N(C)CC(=O)Nc2ccc(F)cc2)oc2ccccc12	.	.	.	-3.6	.	.
COc1ccc(Br)cc1CN1CCN(Cc2c[nH]c3ccccc23)CC1	.	-0.6	9.7	-3.3	.	55.0*
O=C(Nc1ccccc1F)c1ccc2ncsc2c1	.	1.7	-7.6	-0.4	.	4.2
Cc1ccc(C(=O)Nc2ccc3ccccc3n2)cc1	.	7.0	26.4	-0.1	.	58.3*
Cc1cccc2sc(N(CCCN(C)C)C(=O)c3ccc4ncsc4c3)nc12	.	16.6*	-12.7	-2.4	.	-8.9
CCS(=O)(=O)Nc1cccc(-c2nc3cccnc3s2)c1	.	-4.6	7.5	-2.1	-14.9	5.0
CCCCn1c(N)c(S(=O)(=O)c2ccc(C)cc2)c2nc3ccccc3nc21	-0.2	2.8	26.9	6.8	-9.5	47.3
O=C(O)c1cccc(S(=O)(=O)N2CCN(S(=O)(=O)c3ccc4ccccc4c3)CC2)c1	.	.	.	2.0	.	.
CC(=O)Oc1ccc(Cn2cnc3cc4ccccc4cc32)cc1	0.0	-0.4	39.9	9.1	-4.8	67.5*
COc1ccc(CC(=O)Nc2ccc(/C(C)=N\NC(=O)c3ccc(Br)o3)cc2)cc1	.	0.0	-2.2	-5.3	.	19.9
